Active and inactive are the calls of the source. The rule behind the calls is not given here.
Key:
[1] = target: T1, Polyunsaturated fatty acid 5-lipoxygenase (Homo sapiens) (UniProt P09917); assay: Inhibition of human recombinant 5-LO expressed in Escherichia coli BL21 using arachidonic acid as substrate assessed as residual activity at 10 uM preincubated for 10 mins followed by substrate addition and measured after 10 mins by RP-HPLC analysis relative to control; settings: time 20.0 min
T1 sequence (whole entry): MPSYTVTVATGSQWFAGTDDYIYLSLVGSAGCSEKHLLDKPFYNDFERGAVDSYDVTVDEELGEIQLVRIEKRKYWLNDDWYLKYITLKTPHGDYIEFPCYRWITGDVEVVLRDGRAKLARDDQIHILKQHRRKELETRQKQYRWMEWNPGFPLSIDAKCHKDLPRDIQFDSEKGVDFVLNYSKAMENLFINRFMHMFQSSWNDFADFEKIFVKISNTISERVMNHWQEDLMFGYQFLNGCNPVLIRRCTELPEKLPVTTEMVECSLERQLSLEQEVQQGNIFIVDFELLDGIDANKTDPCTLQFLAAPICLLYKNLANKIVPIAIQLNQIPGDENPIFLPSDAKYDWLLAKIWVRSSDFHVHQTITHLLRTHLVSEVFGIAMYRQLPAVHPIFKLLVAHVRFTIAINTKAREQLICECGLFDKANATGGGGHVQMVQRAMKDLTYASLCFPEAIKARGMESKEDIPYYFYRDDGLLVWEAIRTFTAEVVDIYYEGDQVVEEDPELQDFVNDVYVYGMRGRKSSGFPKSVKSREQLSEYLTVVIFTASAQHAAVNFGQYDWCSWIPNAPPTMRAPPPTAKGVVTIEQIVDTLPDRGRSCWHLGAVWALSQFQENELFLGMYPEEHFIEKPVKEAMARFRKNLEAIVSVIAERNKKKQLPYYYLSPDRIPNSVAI

[2] = tested on: Macrophage; assay: Inhibition of 5-LO product formation in Staphylococcus aureus activated human monocyte derived macrophages at 10 uM preincubated for 15 mins followed by Staphylococcus aureus activation for 90 mins by UPLC-MS/MS analysis; assay type: functional, cell-based; settings: time 105.0 min
[3] = tested on: J774.A1; assay: Modulation of IL-6 production in LPS-stimulated mouse J774.A1 cells at 1 uM incubated for 24 hrs by ELISA; assay type: functional, cell-based
Method in brief: (§1)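 Murine J774A.1 macrophages were stimulated with LPS and exposed to test compounds. IL-6 and PGE2 released were measured in pg/mL. Mean ± SD.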

[4] = tested on: J774.A1; assay: Modulation of PGE2 production in LPS-stimulated mouse J774.A1 cells at 1 uM incubated for 24 hrs by ELISA; assay type: functional, cell-based; method in brief: as §1
[5] = tested on: Mus musculus; assay: (§2) Anti-inflammatory activity against CD-1 mouse model of zymosan-induced peritonitis assessed as reduction in leucocyte recruitment in lavage fluid at 1 to 10 mg/kg, ip pretreated with zymosan for 30 mins followed by compound addition and measured after 4 to 24 hrs by TC10 automated cell counter analysis; assay type: functional, organism-based; settings: dose 1-10 mg/kg, time 4-24 hrs
Method in brief: (§3)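 Mice got zymosan 500 mg/kg i.p.; test compound was injected i.p. 30 min later. PBS-only controls were included, along with a dexamethasone (3 mg/kg) reference group. Peritoneal exudate was collected at 4 and 24 h. Total cells were counted, and IL-1β, IL-6, PGE2 and IL-10 were measured in exudate, normalized to exudate levels. Mean ± SD.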

[6] = tested on: Mus musculus; assay: Anti-inflammatory activity against CD-1 mouse model of zymosan-induced peritonitis assessed as reduction in IL-1beta level at 10 mg/kg, ip pretreated with zymosan for 30 mins followed by compound addition and measured after 4 to 24 hrs by ELISA; assay type: functional, organism-based; settings: time 4-24 hrs; method in brief: as §3
[7] = tested on: Mus musculus; assay: Anti-inflammatory activity against CD-1 mouse model of zymosan-induced peritonitis assessed as reduction in IL-6 level at 10 mg/kg, ip pretreated with zymosan for 30 mins followed by compound addition and measured after 4 to 24 hrs by ELISA; assay type: functional, organism-based; settings: time 4-24 hrs; method in brief: as §3
[8] = tested on: Mus musculus; assay: Anti-inflammatory activity against CD-1 mouse model of zymosan-induced peritonitis assessed as reduction in PGE2 level at 10 mg/kg, ip pretreated with zymosan for 30 mins followed by compound addition and measured after 4 to 24 hrs by ELISA; assay type: functional, organism-based; settings: time 4-24 hrs; method in brief: as §3
[9] = tested on: Mus musculus; assay: Anti-inflammatory activity against CD-1 mouse model of zymosan-induced peritonitis assessed as reduction in IL-10 level at 10 mg/kg, ip pretreated with zymosan for 30 mins followed by compound addition and measured after 24 hrs by ELISA; assay type: functional, organism-based; method in brief: as §3
[10] = target: T2, Polyunsaturated fatty acid 5-lipoxygenase (Homo sapiens, UniProt P09917); assay: Inhibition of human recombinant 5-LO expressed in Escherichia coli BL21 using arachidonic acid as substrate preincubated for 10 mins followed by substrate addition and measured after 10 mins by RP-HPLC analysis
T2 sequence (P09917 whole entry): T1 sequence (whole entry)

[11] = tested on: A549; assay: Inhibition of PGE2 biosynthesis in IL-1β stimulated human A549 cells incubated for 24 hrs by ELISA; settings: dose 5-10 µM
[12] = tested on: Mus musculus; assay: as §2, with “peritoneal cavity” for “lavage fluid”, “3” for “1 to 10”; assay type: functional, organism-based; settings: time 4-24 hrs
[13] = tested on: Mus musculus; assay: Anti-inflammatory activity against CD-1 mouse model of zymosan-induced peritonitis assessed as reduction in IL-1beta level at 3 mg/kg, ip pretreated with zymosan for 30 mins followed by compound addition and measured after 4 to 24 hrs by ELISA; assay type: functional, organism-based; settings: time 4-24 hrs
[14] = tested on: Mus musculus; assay: Anti-inflammatory activity against CD-1 mouse model of zymosan-induced peritonitis assessed as reduction in IL-6 level at 3 mg/kg, ip pretreated with zymosan for 30 mins followed by compound addition and measured after 4 to 24 hrs by ELISA; assay type: functional, organism-based; settings: time 4-24 hrs
[15] = tested on: Mus musculus; assay: Anti-inflammatory activity against CD-1 mouse model of zymosan-induced peritonitis assessed as reduction in PGE2 level at 3 mg/kg, ip pretreated with zymosan for 30 mins followed by compound addition and measured after 4 to 24 hrs by ELISA; assay type: functional, organism-based; settings: time 4-24 hrs
[16] = tested on: Mus musculus; assay: Anti-inflammatory activity against CD-1 mouse model of zymosan-induced peritonitis assessed as reduction in IL-10 level at 3 mg/kg, ip pretreated with zymosan for 30 mins followed by compound addition and measured after 24 hrs by ELISA; assay type: functional, organism-based

SMILES | Activity [1] [%] | IC50 [10] [µM] | 5-LO product formation inhibition (active/inactive) [2] | Activity [3] | Activity [4] | inhibition [11] | other results
O=C(Nc1nnc(-c2ccc(-c3cccc(O)c3)cc2)s1)c1ccccc1Br | 125 | – | Active | Active | Active | – | Activity [5]: Active; Activity [6]: Active; Activity [7]: Active; Activity [8]: Active; Activity [9]: Active
Nc1ccccc1-c1ccc(-c2nnc(NC(=O)c3ccccc3Br)s2)cc1 | – | 24.3 | Active | inactive | Active | Dose-Dependent Effect | –
Cc1cc(C(=O)Nc2nnc(-c3ccc(-c4cccc(O)c4)cc3)s2)cc(Cl)n1 | – | – | inactive | – | – | – | –
C[C@@H]1C[C@H]2[C@@H]3CCC4=CC(=O)C=C[C@]4(C)[C@@]3(F)[C@@H](O)C[C@]2(C)[C@@]1(O)C(=O)CO | – | – | – | – | – | – | Activity [12]: Active; Activity [13]: Active; Activity [14]: Active; Activity [15]: Active; Activity [16]: Active

Now from value to compound, other results behind:

Activity [1] [%] | IC50 [10] [µM] | SMILES | 5-LO product formation inhibition (active/inactive) [2] | Activity [3] | Activity [4] | inhibition [11] | other results
– | 42.8 | Cc1cc(C(=O)Nc2nnc(-c3ccc(-c4ccccc4N)cc3)s2)cc(Cl)n1 | Active | – | – | Dose-Dependent Effect | –
75.9 | – | Nc1ccccc1-c1ccc(-c2nnc(NC(=O)c3c(Cl)ccnc3Cl)s2)cc1 | Active | – | – | Dose-Dependent Effect | –
